Results from ChEMBL document CHEMBL1134344, “Crystal structure of human cyclin-dependent kinase 2 in complex with the adenine-derived inhibitor H717” (J Med Chem, 2001).

Key:
[1] = target: Cyclin-dependent kinase 1/cyclin B (Homo sapiens, UniProt P06493); test: Inhibition of human cyclic dependent kinase 1 (CDK1)/cyclin B; assay type: protein-complex assay
[2] = tested on: A549; test: Inhibition of A549 human lung tumor cell proliferation; assay type: functional, cell-based
Procedure, shortened: (§1)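 Tumor cells harvested with trypsin-EDTA, trypan-blue-excluding cells counted, plated and left overnight at 37 °C; drug diluted in culture medium and added for 72 h (three days). Medium then removed, plates frozen at -80 °C ≥30 min, thawed, and CyQUANT-GR in lysis buffer added for 3-5 min at room temperature.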

[3] = target: Cyclin-dependent kinase 4/cyclin D1 (Homo sapiens, UniProt P11802); test: Inhibition of cyclic dependent kinase 4 (CDK4)/cyclin D1; assay type: protein-complex assay
Procedure, shortened: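 Human CDK4 and cyclin D1 coexpressed in Sf9 cells (baculovirus, MOI 0.1 each, 72 h); 0.1 ng enzyme from clarified lysate. Substrate GST-Rb (0.5 µg) on glutathione-Sepharose beads. ATP 10 µM plus [γ33P]ATP; 30 min at 30 °C. Filtration, TNEN washes, scintillation counting; IC50 from increasing drug concentrations.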

[4] = tested on: DMS-114; test: Inhibition of DMS114 human lung tumor cell proliferation; assay type: functional, cell-based; procedure, shortened: as §1
[5] = tested on: MCF7; test: Inhibition of MCF-7 human breast tumor cell proliferation; assay type: functional, cell-based; procedure, shortened: as §1
[6] = tested on: MDA-MB-231; test: Inhibition of MDA-MB-231 human breast tumor cell proliferation; assay type: functional, cell-based; procedure, shortened: as §1
[7] = tested on: DU-145; test: Inhibition of DU-145 human prostate tumor cell proliferation; assay type: functional, cell-based; procedure, shortened: as §1
[8] = tested on: HCT-15; test: Inhibition of HCT-15 human colon tumor cell proliferation; assay type: functional, cell-based; procedure, shortened: as §1
[9] = tested on: HT-29; test: Inhibition of HT-29 human colon tumor cell proliferation; assay type: functional, cell-based; procedure, shortened: as §1
[10] = tested on: PC-3; test: Inhibition of PC-3 human prostate tumor cell proliferation; assay type: functional, cell-based; procedure, shortened: as §1
[11] = target: Cyclin-dependent kinase 2/cyclin E (Homo sapiens, UniProt P24941); test: Inhibition of cyclic dependent kinase 2 (CDK2)/cyclin E; assay type: protein-complex assay

Sequence of Cyclin-dependent kinase 4/cyclin D1 (P11802 whole entry): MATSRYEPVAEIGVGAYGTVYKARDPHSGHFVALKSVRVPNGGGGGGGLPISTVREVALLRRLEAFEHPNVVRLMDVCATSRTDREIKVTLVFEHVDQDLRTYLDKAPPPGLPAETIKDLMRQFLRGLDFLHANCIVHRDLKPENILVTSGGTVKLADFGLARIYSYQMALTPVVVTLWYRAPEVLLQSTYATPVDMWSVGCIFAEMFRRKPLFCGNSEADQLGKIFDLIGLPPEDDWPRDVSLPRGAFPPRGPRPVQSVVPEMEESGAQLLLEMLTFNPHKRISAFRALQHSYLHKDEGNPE
Sequence of Cyclin-dependent kinase 4/cyclin D1 (P24385 whole entry, further chain): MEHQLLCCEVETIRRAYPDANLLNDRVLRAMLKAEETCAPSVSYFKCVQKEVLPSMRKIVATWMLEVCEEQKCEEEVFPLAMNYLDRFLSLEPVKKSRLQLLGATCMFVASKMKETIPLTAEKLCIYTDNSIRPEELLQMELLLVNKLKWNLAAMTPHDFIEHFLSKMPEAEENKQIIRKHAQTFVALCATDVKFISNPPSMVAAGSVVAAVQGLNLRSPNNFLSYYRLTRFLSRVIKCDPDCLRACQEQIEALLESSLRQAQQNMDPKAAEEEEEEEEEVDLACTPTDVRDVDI

| SMILES | IC50 [1] | IC50 [2] | IC50 [3] | IC50 [4] | IC50 [5] | IC50 [6] | IC50 [7] | IC50 [8] | IC50 [9] | IC50 [10] | IC50 [11] |
| --- | --- | --- | --- | --- | --- | --- | --- | --- | --- | --- | --- |
| N[C@H]1CC[C@H](Nc2nc(NCc3ccccc3)c3ncn(C4CCCC4)c3n2)CC1 | 0.052 µM | – | – | – | – | – | – | – | – | – | – |
| C[C@H](Nc1nc(N[C@H]2CC[C@H](N)CC2)nc2c1ncn2C1CCCC1)c1ccccc1 | 2 µM | 6.1 µM | 8.8 µM | 6.6 µM | 3.3 µM | 5.2 µM | 5.6 µM | 8.6 µM | 5.7 µM | 3.9 µM | 0.72 µM |
| N[C@H]1CC[C@H](Nc2nc(NCC3CC3)c3ncn(C4CCCC4)c3n2)CC1 | 0.07 µM | 1.6 µM | 0.78 µM | 1.4 µM | 1.3 µM | 1.7 µM | 1.3 µM | 3.3 µM | 2 µM | 0.6 µM | 0.024 µM |
| N[C@H]1CC[C@H](Nc2nc(NCc3cccc(I)c3)c3ncn(C4CCCC4)c3n2)CC1 | 0.226 µM | 1 µM | 2 µM | 1 µM | 0.6 µM | 1 µM | 1.6 µM | 2.1 µM | 1.2 µM | 1.4 µM | 0.05 µM |
